TAAR1 agonist – human TAAR1 agonists, primary screen, Fluo-8 calcium fluorescence, CHO RD-HGA16 cells | Trace amine-associated receptor 1 (Homo sapiens), Q96RJ0 | vehicle wells 0%, saturating PEA agonist 100% | activation, % at 3 µM | 360,000 compounds, 0.99% hits;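 active = activation above the mean activation of all test compounds in the run plus 3 SD, cut at about 38% in these data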
Target sequence (Q96RJ0 whole entry, looked up): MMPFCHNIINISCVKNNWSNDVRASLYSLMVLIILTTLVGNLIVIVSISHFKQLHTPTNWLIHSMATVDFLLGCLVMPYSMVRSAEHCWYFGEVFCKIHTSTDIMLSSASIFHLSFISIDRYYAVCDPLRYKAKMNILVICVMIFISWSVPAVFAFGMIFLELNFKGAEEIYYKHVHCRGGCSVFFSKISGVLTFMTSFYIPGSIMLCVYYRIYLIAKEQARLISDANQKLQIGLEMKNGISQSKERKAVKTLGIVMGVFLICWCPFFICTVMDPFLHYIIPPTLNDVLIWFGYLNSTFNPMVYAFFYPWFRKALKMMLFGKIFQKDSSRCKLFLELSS
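System: CHO RD-HGA16 cells carrying human TAAR1 plus Gα16; Incubation: 17-24 h seeding, 75 min 37 °C dye, 30 min RT; Measured by: Fluo-8 fluorescence, 5 s baseline then 140 s kinetic read; Control set: DMSO and PEA EC100; Replication: single well for each compound.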
LANA-H2A inh – blockers of LANA interaction with H2A/H2B – biochemical, FP readout, HTS, primary screen; cell-free LANA-H2A/H2B peptide, fluorescence polarization; inhibition, % (no concentration beside the values); Protein LANA1 (Human herpesvirus 8 type P (isolate GK18)), Q9QR71; 320,000 compounds, 0.6% hits; in the data active = inhibition mostly above about 10%, no sharp cut-off; inactive = mostly below about 6.7%
zfTRPN1 agonist – zebrafish TRPN1 channel agonists, primary screen, cell-based, HEK293, calcium fluorescence. 220,000 compounds, 0.18% hits. HEK293 zebrafish TRPN1-YFP, Fluo-8 calcium fluorescence; 100% = response to 87 µM carbachol. activation, % at 3 µM;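 active = activation above its plate's cutoff, the mean activation of test wells on that plate plus 3 SD, cut at about 19% in these data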
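Material: zebrafish TRPN1-YFP in HEK293 cells; Doses: single test compound dose, 3 µM nominal, 0.3% DMSO; Timing: dye loading 1 h at 37 °C, then 30 min room temperature; Technique: intracellular calcium fluorescence with Fluo-8; Benchmarks: high carbachol 87 µM, low DMSO alone.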
TRPML3 agonist – human TRPML3 channel agonists, primary screen, cell-based, HEK293 TRPML3-YFP, Fluo-8 calcium fluorescence, 3 µM; AID 1448, 2008; 100% = the carbachol control signal; 220,000 compounds, 0.29% hits; Mucolipin-3 (Homo sapiens), Q8TDD5; activation, % at 3 µM;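 active = activation above its plate's cutoff, the mean activation of the plate's test wells plus 3 SD, cut at about 12% in these data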
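Test system – HEK293 line with stable expression of human TRPML3-YFP channel · Control set – carbachol 87 µM final as high control (100%), DMSO as low control (0%) · Signal – Fluo-8 calcium dye fluorescence, ex 470-495, em 515-575 nm · Incubation – 1-h 37 °C dye load, 5-s basal, 120-s post-compound reads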
TAAR1 antagonist – human TAAR1 antagonists, primary screen, Fluo-8 calcium fluorescence, CHO RD-HGA16 cells; inhibition, % at 3 µM; 360,000 compounds, 1.5% hits; antagonist; AID 624466, 2012; Trace amine-associated receptor 1 (Homo sapiens), Q96RJ0;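 active = inhibition above a per-plate cutoff, the mean inhibition of test compounds on that plate plus 3 SD, cut at about 49% in these data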
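Material: CHO RD-HGA16 cells bearing hTAAR1; compound dosing: one-point dosing, 3 µM nominal final; schedule: dye loading 75 min at 37 °C, then 30 min room temperature; measured by: calcium fluorescence with Fluo-8; control set: vehicle and agonist controls; replication: n of 1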
GPR7 antag – GPR7 receptor antagonists, primary screen, cell-based, fluorescence, single concentration; AID 1861, 2009; Neuropeptides B/W receptor type 1 (Homo sapiens), P48145; 290,000 compounds, 1.1% hits; GPR7-expressing cells, fluorescence antagonist assay; inhibition, % at 4.4 µM; in the data active = inhibition above about 16%, passing the limit was not always enough;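 also: cells stimulated with the agonist NPW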
GPR7 antag conf – GPR7 receptor antagonists, confirmation, cell-based, fluorescence, single concentration | shares compounds with GPR7 antag | AID 1952, 2009 | inhibition, % at 4.4 µM | 2,400 compounds, 52% hits | GPR7-expressing cells, calcium fluorescence antagonist mode; in the data active = inhibition above about 24%;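 also: stimulated with the GPR7 agonist NPW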
MCHR1 antagonist – MCHR1 antagonists in cells, counter-screen for GPR7 antagonist project, cell-based, fluorescence, human; shares compounds with GPR7 antag; MCHR1-expressing cells, fluorescence antagonist assay; inhibition, % at 4.4 µM; 2,400 compounds, 62% hits; in the data active = inhibition above about 22%
Of the large screens only hits and unclear results are named; the others gave an inactive call (follow-up assays come after a bar, where shown). A selection: hits, their analogues and other compounds. The true share with any hit is near 3.4%.

COC(=O)c1ccc(NC(=O)C(=O)N2CCN(C(=S)NCCc3ccccc3)CC2)cc1	GPR7 antag 22 | GPR7 antag conf inactive | MCHR1 antagonist inactive
COc1ccc(Cc2nc(-c3ccc(Cl)cc3)no2)cc1	none
COC(=O)CNC(=O)c1c(-c2c(Cl)cccc2Cl)noc1C	none
O=C(C1=C[C@@H](c2coc3ccccc3c2=O)C[C@@H](OCc2ccc(CO)cc2)O1)N1CCN(Cc2ccc3c(c2)OCO3)CC1	none
Cc1cc(=O)oc2cc(OC(=O)c3ccccc3)ccc12	none (no result: GPR7 antag) | MCHR1 antagonist inactive
CN1C2CCC1/C(=C\c1ccccc1F)C(=O)/C2=C/c1ccccc1F	GPR7 antag 28 | GPR7 antag conf inactive | MCHR1 antagonist 34
COc1ccc(F)cc1S(=O)(=O)NCC(=O)NCc1cc(=O)n(C)c(=O)n1C	none (no result: zfTRPN1 agonist, TRPML3 agonist)
Cc1ccc(NC(=O)N2CCOCC2)cc1NC(=O)N1CCOCC1	none (no result: LANA-H2A inh, zfTRPN1 agonist, TRPML3 agonist, GPR7 antag)
Cc1ccc(CN2C(=O)c3ccccc3Sc3ccc(C(=O)NCCCN4CCOCC4)cc32)cc1	GPR7 antag 29 (no result: zfTRPN1 agonist, TRPML3 agonist) | GPR7 antag conf 40 | MCHR1 antagonist inactive
CCOC(=O)c1cc(-c2ccccc2)n(Cc2cc(CC)no2)n1	none (no result: zfTRPN1 agonist, TRPML3 agonist, GPR7 antag)
COc1ccc(-c2ccc(C(=O)NCCc3ccccc3)c3occc23)c(C)c1	none (no result: LANA-H2A inh, zfTRPN1 agonist, TRPML3 agonist, GPR7 antag)
CCC(=O)N(Cc1cc2cc(OC)ccc2[nH]c1=O)c1ccccc1OC	none (no result: LANA-H2A inh, zfTRPN1 agonist, TRPML3 agonist, GPR7 antag)
Cc1ccc(Cc2nc(-c3ccncc3)no2)cc1	GPR7 antag 24 | GPR7 antag conf inactive | MCHR1 antagonist 28
O=C(NCc1ccccc1)[C@@H]1CCCN1C(=O)[C@H]1CCCN1C(=O)c1ccc(F)c(F)c1	none (no result: LANA-H2A inh, zfTRPN1 agonist, TRPML3 agonist, GPR7 antag)
N=c1c(C(=O)NCCc2ccccc2)cc2c(=O)n3ccccc3nc2n1CC1CCCO1 (stereo not given)	GPR7 antag 48 (no result: zfTRPN1 agonist, TRPML3 agonist) | GPR7 antag conf 34 | MCHR1 antagonist inactive
CCc1ccc(C(C)NC(=S)NCc2ccc(F)cc2)cc1 (stereo not given)	TAAR1 agonist 40, GPR7 antag 31 (no result: zfTRPN1 agonist, TRPML3 agonist) | GPR7 antag conf 43 | MCHR1 antagonist 75
COc1ccc(S(=O)(=O)Nc2cccc3c2O[C@H](CN(C)C(=O)Nc2ccc(C(F)(F)F)cc2)[C@@H](C)CN([C@H](C)CO)C3=O)cc1	none (no result: zfTRPN1 agonist, TRPML3 agonist, GPR7 antag)
N#Cc1c(NC(=S)NC(=O)c2ccccc2)sc2c1CCCC2	none
c1ccc2c(c1)OC(CCCN1CCCCC1)c1ccccc1S2 (stereo not given)	GPR7 antag 25 | GPR7 antag conf 33 | MCHR1 antagonist 54
Cc1cccc(N2CCN(C(=O)C3CCN(c4ncnc5c4nc4n5CCCCC4)CC3)CC2)c1C	GPR7 antag 27 (no result: zfTRPN1 agonist, TRPML3 agonist) | GPR7 antag conf 25 | MCHR1 antagonist 61
COc1cc(N(C(C)=O)c2ccc(O)c(C(=O)O)c2)c2ncccc2c1	none (no result: LANA-H2A inh, zfTRPN1 agonist, TRPML3 agonist, GPR7 antag)
N=c1c(C(=O)NCc2ccc(F)cc2)cc2c(=O)n3ccccc3nc2n1CC1CCCO1 (stereo not given)	GPR7 antag 22 | GPR7 antag conf 26 | MCHR1 antagonist inactive
Cc1ccc(C)c(CN2CCC(CNC(=O)Nc3ccc(C)c(C)c3)CC2)c1	GPR7 antag 36 (no result: zfTRPN1 agonist, TRPML3 agonist) | GPR7 antag conf inactive | MCHR1 antagonist 25
N#Cc1c(N2CCCCC2)nc(N2CCCCC2)c2c1CCN(Cc1ccccc1)C2	GPR7 antag 46 | GPR7 antag conf inactive | MCHR1 antagonist inactive
COc1ccc(C2=NOC(COc3ccc4c(C)cc(=O)oc4c3)C2)c(OC)c1 (stereo not given)	GPR7 antag 22 | GPR7 antag conf 34 | MCHR1 antagonist 34
